Results: ChEMBL document CHEMBL4138056, “T- and B-cell immunosuppressive activity of novel α-santonin analogs with humoral and cellular immune response in Balb/c mice” (Medchemcomm, 2017)

Legend:
B-cell line [1] = assay: Immunosuppressive activity in Balb/c mouse B cells assessed as inhibition of LPS-induced cell proliferation at 10 uM after 48 hrs by MTT assay relative to control; type: functional
In short: (§1)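 Balb/c spleen single-cell suspension, RBCs lysed with tris-ammonium chloride, viability by trypan blue; 1×10^6 cells/mL stimulated with LPS (10 μg/mL) for B cells, test agent 1, 10 or 100 μM, 48 h at 37 °C, 5% CO2. MTT 4 h, DMSO solubilization, OD 540 nm; % change vs mitogen control; triplicate, three separate experiments.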

B-cell line [2] = assay: Immunosuppressive activity in Balb/c mouse B cells assessed as inhibition of LPS-induced cell proliferation at 1 uM after 48 hrs by MTT assay relative to control; type: functional; in short: as §1
B-cell line [3] = assay: Immunostimulant activity in Balb/c mouse B cells assessed as induction of LPS-induced cell proliferation at 100 uM after 48 hrs by MTT assay relative to control; type: cell-based; in short: as §1
Murine T-cell line [4] = assay: Cytotoxicity against Balb/c mouse T cells assessed as decrease in cell survival at 100 uM by MTT assay; type: cell-based
In short: (§2)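 Balb/c splenocytes (RBC lysed with tris-ammonium chloride, trypan blue viability) seeded at 1×10^6 cells/mL with Con A or LPS (10 μg/mL each) and test agent at 1, 10 or 100 μM for 48 h at 37 °C, 5% CO2; MTT added for 4 h, formazan dissolved in DMSO, OD 540 nm. Cytotoxicity scored +/−; triplicate, three separate experiments.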

Murine T-cell line [5] = assay: Cytotoxicity against Balb/c mouse T cells assessed as decrease in cell survival at 10 uM by MTT assay; type: cell-based; in short: as §2
Murine T-cell line [6] = assay: Cytotoxicity against Balb/c mouse T cells assessed as decrease in cell survival at 1 uM by MTT assay; type: cell-based; in short: as §2
B-cell line [7] = assay: Cytotoxicity against Balb/c mouse B cells assessed as decrease cell survival at 100 uM by MTT assay; type: cell-based; in short: as §2
B-cell line [8] = assay: Cytotoxicity against Balb/c mouse B cells assessed as decrease cell survival at 10 uM by MTT assay; type: cell-based; in short: as §2
B-cell line [9] = assay: Cytotoxicity against Balb/c mouse B cells assessed as decrease cell survival at 1 uM by MTT assay; type: cell-based; in short: as §2
Murine T-cell line [10] = assay: Immunostimulant activity in Balb/c mouse T cells assessed as induction of ConA-induced cell proliferation at 100 uM after 48 hrs by MTT assay relative to control
Murine T-cell line [11] = assay: Immunosuppressive activity in Balb/c mouse T cells assessed as inhibition of ConA-induced cell proliferation at 1 uM after 48 hrs by MTT assay relative to control
Murine T-cell line [12] = assay: Immunosuppressive activity in Balb/c mouse T cells assessed as inhibition of ConA-induced cell proliferation at 10 uM after 48 hrs by MTT assay relative to control
B-cell line [13] = assay: Immunosuppressive activity in Balb/c mouse B cells assessed as inhibition of LPS-induced cell proliferation at 100 uM after 48 hrs by MTT assay relative to control; type: functional; in short: as §1
B-cell line [14] = assay: Immunostimulant activity in Balb/c mouse B cells assessed as induction of LPS-induced cell proliferation at 1 uM after 48 hrs by MTT assay relative to control; type: cell-based; in short: as §1
Murine T-cell line [15] = assay: Immunosuppressive activity in Balb/c mouse T cells assessed as inhibition of ConA-induced cell proliferation at 100 uM after 48 hrs by MTT assay relative to control
B-cell line [16] = assay: Immunostimulant activity in Balb/c mouse B cells assessed as induction of LPS-induced cell proliferation at 10 uM after 48 hrs by MTT assay relative to control; type: cell-based; in short: as §1
Mus musculus [17] = assay: Inhibition of delayed-type hypersensitivity reaction in Balb/c mouse assessed as decrease in sheep RBC-induced footpad thickness at 12.5 mg/kg, po qd administered 6 consecutive days followed by sheep RBC challenge measured after 24 to 48 hrs by spheromicrometer relative to control; type: functional
In short: (§3)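 Female Balb/c mice, groups of six, SRBC-immunized; oral dosing starting 2 h after SRBC, then once daily. Six days later baseline left hind footpad thickness read by spheromicrometer, then intradermal footpad challenge with 20 μL of 5×10^9 SRBC/mL; thickness re-measured at 24 and 48 h versus control group.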

Mus musculus [18] = assay: Inhibition of delayed-type hypersensitivity reaction in Balb/c mouse assessed as decrease in sheep RBC-induced footpad thickness at 25 mg/kg, po qd administered 6 consecutive days followed by sheep RBC challenge measured after 24 to 48 hrs by spheromicrometer relative to control; type: functional; in short: as §3
Mus musculus [19] = assay: Inhibition of humoral immune response in Balb/c mouse assessed as decrease in sheep RBC hemagglutination at 6.25 mg/kg, po qd administered 6 consecutive days measured on day 7 by micro titration method relative to control; type: functional; conditions: 168 h
In short: (§4)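 Female Balb/c mice, groups of six, immunized with SRBC and dosed orally; blood taken on day 7 for primary antibody titre, hemagglutination titre determined by modified microtitration; suppression versus control group.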

Mus musculus [20] = assay: Inhibition of humoral immune response in Balb/c mouse assessed as decrease in sheep RBC hemagglutination at 25 mg/kg, po qd administered 6 consecutive days measured on day 7 by micro titration method relative to control; type: functional; conditions: 168 h; in short: as §4
Murine T-cell line [21] = assay: Immunostimulant activity in Balb/c mouse T cells assessed as induction of ConA-induced cell proliferation at 10 uM after 48 hrs by MTT assay relative to control

| Structure (SMILES) | inhibition at 10 µM (B-cell line [1]) [%] | inhibition at 1 µM (B-cell line [2]) [%] | Activity (B-cell line [3]) [%] | Activity (Murine T-cell line [4]) | Activity (Murine T-cell line [5]) | Activity (Murine T-cell line [6]) | Activity (B-cell line [7]) | Activity (B-cell line [8]) | Activity (B-cell line [9]) | Activity (Murine T-cell line [10]) [%] | inhibition at 1 µM (Murine T-cell line [11]) [%] | inhibition at 10 µM (Murine T-cell line [12]) [%] | inhibition at 100 µM (B-cell line [13]) [%] | inhibition at 100 µM (Murine T-cell line [15]) [%] | other results |
| --- | --- | --- | --- | --- | --- | --- | --- | --- | --- | --- | --- | --- | --- | --- | --- |
| Cc1cc(O)c(C)c2c1CC[C@H]1[C@H](C)C(=O)O[C@@H]21 | 24.9 | 23.3 | 38.25 | Toxic | Toxic | Toxic | Toxic | Toxic | Toxic | 58.13 | 22.1 | 27.4 | – | – | – |
| Cc1cc(OC(=O)C(C)C)c(C)c2c1CC[C@H]1[C@H](C)C(=O)O[C@@H]21 | 33.3 | – | – | Non-Toxic | Non-Toxic | Non-Toxic | Non-Toxic | Non-Toxic | Non-Toxic | – | 53.3 | 61.5 | 52.1 | 73.2 | Activity (B-cell line [14]): 20.83% |
| CCCCCCCC(=O)Oc1cc(C)c2c(c1C)[C@@H]1OC(=O)[C@@H](C)[C@@H]1CC2 | – | 37.5 | – | Toxic | Non-Toxic | Non-Toxic | Toxic | Non-Toxic | Non-Toxic | – | 50.4 | 43.1 | 57.3 | 4.22 | Activity (B-cell line [16]): 53.12% |
| CCCOc1cc(C)c2c(c1C)[C@@H]1OC(=O)[C@@H](C)[C@@H]1CC2 | 49 | 47 | – | Toxic | Toxic | Non-Toxic | Toxic | Toxic | Non-Toxic | 36 | 33 | 41 | 43 | – | – |
| Cc1cc(OCc2ccccc2)c(C)c2c1CC[C@H]1[C@H](C)C(=O)O[C@@H]21 | 74 | 53 | 29 | Toxic | Non-Toxic | Non-Toxic | Toxic | Non-Toxic | Non-Toxic | 16 | 58 | 60 | – | – | – |
| Cc1cc(OC(=O)C(C)(C)C)c(C)c2c1CC[C@H]1[C@H](C)C(=O)O[C@@H]21 | 66 | 48.7 | – | Non-Toxic | Non-Toxic | Non-Toxic | Non-Toxic | Non-Toxic | Non-Toxic | – | 35.1 | 58.1 | 80.5 | 75 | inhibition in vivo at 12.5 mg/kg (Mus musculus [17]): 30%; inhibition in vivo at 25 mg/kg (Mus musculus [18]): 35%; inhibition in vivo at 6.25 mg/kg (Mus musculus [19]): 28%; inhibition in vivo at 25 mg/kg (Mus musculus [20]): 41% |
| CCCCCC(=O)Oc1cc(C)c2c(c1C)[C@@H]1OC(=O)[C@@H](C)[C@@H]1CC2 | 26 | 22.9 | 7.29 | Toxic | Toxic | Non-Toxic | Toxic | Toxic | Non-Toxic | – | 39.4 | 46 | – | 78.9 | – |
| CCCCC(=O)Oc1cc(C)c2c(c1C)[C@@H]1OC(=O)[C@@H](C)[C@@H]1CC2 | 49 | 2.08 | 6.25 | Toxic | Non-Toxic | Non-Toxic | Toxic | Non-Toxic | Non-Toxic | 28.16 | 43.2 | 29.6 | – | – | – |
| CC1=C2[C@H]3OC(=O)[C@@H](C)[C@@H]3CC[C@@]2(C)C=CC1=O [SANTONIN] | 27.1 | 19 | – | Non-Toxic | Non-Toxic | Non-Toxic | Non-Toxic | Non-Toxic | Non-Toxic | – | 35.4 | – | 33.2 | 8.16 | Activity (Murine T-cell line [21]): 3.55% |
